This is an account of results in ChEMBL document CHEMBL4219146, “Synthesis and Pharmacological Evaluation of Heterocyclic Carboxamides: Positive Allosteric Modulators of the M1 Muscarinic Acetylcholine Receptor with Weak Agonist Activity and Diverse Modulatory Profiles” (J Med Chem, 2018).

Calls of active or inactive are those of the source. The rule behind the calls is not given here.

For test [1], the target named is T1, Muscarinic acetylcholine receptor M1 (Homo sapiens) (UniProt P11229).
T1 sequence (whole entry): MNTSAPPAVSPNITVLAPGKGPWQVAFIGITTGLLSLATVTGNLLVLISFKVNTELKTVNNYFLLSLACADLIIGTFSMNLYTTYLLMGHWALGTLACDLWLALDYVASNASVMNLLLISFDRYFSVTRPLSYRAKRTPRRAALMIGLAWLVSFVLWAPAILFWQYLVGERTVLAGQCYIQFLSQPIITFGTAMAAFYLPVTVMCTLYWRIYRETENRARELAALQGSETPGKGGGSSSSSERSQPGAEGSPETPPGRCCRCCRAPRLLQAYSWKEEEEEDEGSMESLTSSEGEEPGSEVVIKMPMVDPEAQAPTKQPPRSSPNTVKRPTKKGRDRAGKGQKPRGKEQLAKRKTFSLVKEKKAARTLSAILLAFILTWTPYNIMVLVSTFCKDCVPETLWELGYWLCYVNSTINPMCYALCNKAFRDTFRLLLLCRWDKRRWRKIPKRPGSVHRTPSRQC
The test is described as follows: Positive allosteric modulation of human muscarinic acetylcholine receptor M1 expressed in flpIn-CHO cells assessed as potentiation of acetylcholine-mediated IP1 accumulation at 10 uM measured after 1 hr by based HTRF assay relative to control. The class given is functional, cell-based. In short, it runs like this:
(§1)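 FlpIn CHO-hM1 cells, 25,000/well, seeded overnight, then preincubated 1 h at 37 °C in HEPES stimulation buffer with 50 mM LiCl, pH 7.4. ACh concentration-response curves run ± 10 µM modulator for 1 h at 37 °C. IP1 read by HTRF (665/620 nm) from lysates, interpolated from a standard curve and normalized to the ACh maximum. ∆pEC50 and ∆baseline taken versus ACh alone. ≥3 experiments, in duplicate.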
In general terms: TR-FRET usually uses a lanthanide donor and a delayed reading to cut background.

For test [2], the target named is T1, Muscarinic acetylcholine receptor M1 (Homo sapiens). The test is described as follows: Intrinsic activity at human muscarinic acetylcholine receptor M1 expressed in flpIn-CHO cells assessed as induction of IP1 accumulation at 10 uM after 1 hr by HTRF assay relative to control. Format: functional, cell-based. In short, it runs like this:
as §1

Test [3] has the same target. The test is described as follows: Displacement of [3H]-NMS from human muscarinic acetylcholine receptor M1 expressed in flpIn-CHO cell membranes after 5 hrs in presence of acetylcholine at EC20 by liquid scintillation counting. In short, it runs like this:
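Whole-cell binding in FlpIn CHO-hM1 cells, 50,000/well, plated overnight and PBS-washed. Modulator titrated with a fixed EC20 ACh plus 0.2 nM [3H]NMS for 5 h at room temperature in HEPES/NaCl/MgCl2 buffer, pH 7.4. 100 µM atropine defined nonspecific binding. Cells washed with ice-cold saline and counted by scintillation. Data fitted to the allosteric ternary complex model.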

The target of test [4] is T2, Muscarinic acetylcholine receptor M1 (Homo sapiens, UniProt P11229).
T2 sequence (P11229 whole entry): T1 sequence (whole entry)
As to the kind of experiment: Positive allosteric modulation of human muscarinic acetylcholine receptor M1 expressed in CHO cells assessed as potentiation of acetylcholine-induced calcium mobilization preincubated for 2.5 mins followed by acetylcholine addition measured after 1 min by Fluo-4AM-based FLIPR assay. The class given is functional, cell-based. (Calcium assays in cells follow changes in intracellular calcium, usually with a dye or a luminescent sensor.)

For test [5], the target named is T2, Muscarinic acetylcholine receptor M1. As to the kind of experiment: Allosteric agonist at human muscarinic acetylcholine receptor M1 expressed in CHO cells assessed as induction of calcium mobilization after 2.5 mins by Fluo-4AM-based FLIPR assay. The class given is functional, cell-based.
Test [6] addresses T1, Muscarinic acetylcholine receptor M1 (Homo sapiens). As to the kind of experiment: Displacement of [3H]-NMS from human muscarinic acetylcholine receptor M1 […] after 5 hrs by liquid scintillation counting. (In general: In a radioligand displacement assay an active substance lowers the binding of a labelled ligand.)
Test [7] shares this target. As to the kind of experiment: Allosteric agonist at human muscarinic acetylcholine receptor M1 expressed in CHO-NFAT cells assessed as induction of calcium mobilization after 4 mins by Fluo-4AM-based FLIPR assay. The class given is functional, cell-based.

Take `Cn1cc(-c2ccc(Cn3cc(C(=O)N4CCN(C(=O)OC(C)(C)C)CC4)c4ncccc43)cc2)cn1`: in test [1], the outcome was inactive.
For `CCNC(=O)c1cn(Cc2ccc(-c3cnn(C)c3)cc2)c2cccnc12`, in test [2], the Intrinsic activity was 3.63 and the log(IA) came to 0.56. Further, the pKb in test [3] was 4.61.
As to `Cn1cc(-c2ccc(Cn3cc(C(=O)N[C@H]4CCCC[C@@H]4N)c4ncccc43)cc2)cn1`, the outcome in test [1] was Active.
With `Cn1cc(-c2ccc(Cn3cc(C(=O)N[C@@H]4CCCC[C@H]4O)c4c(F)cc(F)cc43)cn2)cn1`, the EC50 in test [4] amounted to 210 nM; in test [5] it was 4800 nM.
For the compound `Cn1cc(-c2ccc(Cn3cc(C(=O)N[C@H]4CCCC[C@@H]4O)c4ccccc43)cc2)cn1`, in test [1], the outcome was Active. The Intrinsic activity result in test [2] is “Active”.
For `Cn1cc(-c2ccc(Cn3nc(C(=O)N[C@H]4CCCC[C@@H]4O)c4ccccc43)cc2)cn1`, the result in test [1] was Active. In addition, the Intrinsic activity entry in test [2] is “Active”.
In the case of `O=C(O)c1ccc(Cn2cc(C(=O)N[C@H]3CCCC[C@@H]3O)c3ncccc32)cc1`, in test [2], the Intrinsic activity came out at 2.88 and the log(IA) is 0.46. For the same compound, the pKb in test [3] was 4.63.
Regarding `Cn1cc(-c2ccc(Cn3cc(C(=O)N4CCCCC4)c4ncccc43)cc2)cn1`, in test [1], the outcome was inactive. The Intrinsic activity entry in test [2] is “inactive”.
Turning to `Cn1cc(-c2ccc(Cn3cc(C(=O)N[C@H]4CC[C@H](O)CC4)c4ncccc43)cc2)cn1`, the Intrinsic activity entry in test [2] is “Active”.
For `CCN(CC)C(=O)c1cn(Cc2ccc(-c3cnn(C)c3)cc2)c2cccnc12`, in test [2], the Intrinsic activity came out at 0. Further, in test [3], the pKb turned out to be 4.43.
As to `Cn1cc(-c2ccc(Cn3cc(C(=O)N[C@H]4CCCC[C@@H]4O)c4c(F)cccc43)cc2)cn1`, the result in test [1] was Active. Also, the Intrinsic activity result in test [2] was “Active”.
With `Cn1cc(-c2ccc(Cn3cc(C(=O)N[C@H]4CCCC[C@@H]4O)c4ncccc43)cc2)cn1`, in test [6], the pKb worked out at 5.92. For the same compound, the result in test [1] was Active. Further, in test [2], the Intrinsic activity was 22.9 and the log(IA) stood at 1.36.
On to `Cn1cc(-c2ccc(Cn3cc(C(=O)Nc4ccccc4)c4ncccc43)cc2)cn1`, for which the Intrinsic activity in test [2] was 73%.
On the same count and under the same terms, as for `Cn1cc(-c2ccc(Cn3cc(C(=O)N4CCNCC4)c4ncccc43)cc2)cn1`, the entry is “Active”.
As for `Cc1cnc(C(=O)N[C@@H]2CCOC[C@H]2O)cc1Cc1ccc(-c2cscn2)cc1`, the negative logarithm of the Kb (pKb) in test [6] amounted to 6.2.
As for `Cn1cc(-c2ccc(Cn3cc(C(=O)N4CCCC4)c4ncccc43)cc2)cn1`, the result in test [1] was Active. In addition, in test [2], the Intrinsic activity entry is “inactive”.
For the compound `CNC(=O)c1cn(Cc2ccc(-c3cnn(C)c3)cc2)c2cccnc12`, in test [1], the outcome was Active.
Turning to `Cn1cc(-c2ccc(Cn3cc(C(=O)NC4CCOCC4)c4ncccc43)cc2)cn1`, the Intrinsic activity entry in test [2] is “Active”.
Same read-out and setting: the entry for `Cn1cc(-c2ccc(Cn3cc(C(=O)NC4CCCCC4)c4ncccc43)cc2)cn1` is “Active”.
In the case of `Cn1cc(-c2ccc(Cn3cc(C(N)=O)c4ncccc43)cc2)cn1`, the result in test [1] was Active.
In the case of `Cn1cc(-c2ccc(Cn3ccc(C(=O)N[C@H]4CCCC[C@@H]4O)c3)cc2)cn1`, the fold change (FC) in test [1] was 7. In test [2], the Intrinsic activity is 3.31 and the log(IA) amounted to 0.52. In addition, in test [3], the pKb was 4.19.
With `CN(C(=O)c1cn(Cc2ccc(-c3cnn(C)c3)cc2)c2cccnc12)C1CCCCC1`, in test [2], the Intrinsic activity was determined as 0.57 and the log(IA) is -0.24. The negative-log Kb (pKb) in test [3] worked out at 4.91.
On to `Cn1cc(-c2ccc(Cn3cc(C(=O)N[C@H]4CCCO[C@@H]4O)c4ncccc43)cc2)cn1`, for which the Intrinsic activity entry in test [2] was “Active”.
Regarding `Cn1cc(-c2ccc(Cn3cc(C(=O)N[C@H]4CCCC[C@@H]4O)c4c(Cl)cccc43)cc2)cn1`, in test [1], the outcome was Active. Moreover, the Intrinsic activity result in test [2] was “Active”.
For the compound `Cn1cc(-c2ccc(Cn3cc(C(=O)N[C@H]4CCC[C@@H]4O)c4ncccc43)cc2)cn1`, the Intrinsic activity result in test [2] is “Active”.
In the case of `CN(C)C(=O)c1cn(Cc2ccc(-c3cnn(C)c3)cc2)c2cccnc12`, in test [1], the result was Active. In addition, the Intrinsic activity entry in test [2] is “inactive”.
The matching figures for `Cn1cc(-c2ccc(Cn3cc(C(=O)Nc4ccccc4O)c4ncccc43)cc2)cn1`: “inactive” and 14%.
As for `Cn1cc(-c2ccc(Cn3cc(C(=O)NC4CCNCC4)c4ncccc43)cc2)cn1`, the Intrinsic activity result in test [2] is “Active”.
Same read-out and setting: as for `Cn1cc(-c2ccc(Cn3cc(C(=O)NC4CCC(=O)CC4)c4ncccc43)cc2)cn1`, the entry is “Active”.
As for `COc1ccc(Cn2cc(C(=O)O)c(=O)c3ccccc32)cc1`, the pKb in test [6] was 5.48. Besides, in test [7], the Intrinsic activity was found to be 2.09 and the log(IA) worked out at 0.32.
For `Cn1cc(-c2ccc(Cn3cc(C(=O)N[C@H]4CCOC[C@@H]4O)c4ncccc43)cc2)cn1`, the Intrinsic activity entry in test [2] was “Active”.

For orientation: pKb means the negative decadic logarithm of the Kb, by convention in mol/L. Usually EC50 stands for the midpoint of the concentration-response curve.
